Key:
[1] = test system: DC3F/ADR; assay: Binding affinity to p-glycoprotein in chinese hamster DC3F/ADR cells assessed as increase in basal activity at 0.5 uM after 30 mins by spectrophotometric method relative to control; format: cell-based; conditions: Cricetulus griseus
Summary of the method: (§1)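 P-gp membrane vesicles from resistant DC-3F/ADX cells; basal MgATP hydrolysis tracked by PK/LDH-coupled NADH depletion (PEP, NADH) at 340 nm, with non-specific ATPase inhibitor in basal wells. Plate preincubated 30 min at 37 °C; vesicles 5 min, compound 5 min, then MgATP 20 min at 37 °C; read, re-read after 20 min. Triplicate; ≥30% basal change taken as interaction.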

[2] = Binding affinity to Mg2+ ion in HEPES buffer at pH 7.2; format: physicochemical
[3] = test system: DC3F/ADR; assay: Binding affinity to p-glycoprotein in chinese hamster DC3F/ADR cells assessed as increase in basal activity at 0.05 uM after 30 mins by spectrophotometric method relative to control; format: cell-based; conditions: Cricetulus griseus; summary of the method: as §1
[4] = test system: DC3F/ADR; assay: Binding affinity to p-glycoprotein in chinese hamster DC3F/ADR cells assessed as increase in basal activity at 5 uM after 30 mins by spectrophotometric method relative to control; format: cell-based; conditions: Cricetulus griseus; summary of the method: as §1

| Compound | Activity [1] | Ka [2] | Activity [3] | Activity [4] |
| --- | --- | --- | --- | --- |
| CN1C(=O)C(=CNc2cccc(N)n2)C(=O)N(C)C1=O | 81% | 2.57 ×10⁵ /M | 44% | 92% |
| CN1C(=O)C(=C(/C=C/c2ccccc2)NCCNC(/C=C/c2ccccc2)=C2C(=O)N(C)C(=O)N(C)C2=O)C(=O)N(C)C1=O | 166% | 5.84 ×10⁵ /M | 100% | 66% |
| CN1C(=O)C(=CNc2ccccc2C(=O)O)C(=O)N(C)C1=O | 83% | 3.6 ×10⁶ /M | 35% | 100% |
| CN1C(=O)C(=CNc2cc(C(=O)O)ccc2C(=O)O)C(=O)N(C)C1=O | 80% | 7.46 ×10⁵ /M | 57% | 146% |
| CN1C(=O)C(=C(Nc2ccccc2N)c2ccccc2)C(=O)N(C)C1=O | 144% | 2.41 ×10⁴ /M | 42% | 135% |
| COc1ccccc1NC=C1C(=O)N(C)C(=O)N(C)C1=O | 95% | 5.79 ×10⁵ /M | 53% | 123% |
| CN1C(=O)C(=C(NNC(=C2C(=O)N(C)C(=O)N(C)C2=O)c2ccccc2)c2ccccc2)C(=O)N(C)C1=O | 100% | 1.11 ×10⁶ /M | 66% | 166% |
| CN1C(=O)C(=CNc2ccccc2N)C(=O)N(C)C1=O | 102% | 7.06 ×10⁵ /M | 33% | 166% |
| CN1C(=O)C(=CNCCNC=C2C(=O)N(C)C(=O)N(C)C2=O)C(=O)N(C)C1=O | 71% | 8.68 ×10⁵ /M | 66% | 134% |
| CN1C(=O)C(=CNNc2ccccc2)C(=O)N(C)C1=O | 97% | 1.53 ×10⁷ /M | 57% | 168% |
| CN1C(=O)C(=C(/C=C/c2ccccc2)NNC(/C=C/c2ccccc2)=C2C(=O)N(C)C(=O)N(C)C2=O)C(=O)N(C)C1=O | 69% | 4.82 ×10⁵ /M | 33% | 200% |
| CN1C(=O)C(=CNCc2ccccn2)C(=O)N(C)C1=O | 75% | 3.2 ×10⁵ /M | 63% | 98% |
| CN1C(=O)C(=C(/C=C/c2ccccc2)Nc2ccccc2N)C(=O)N(C)C1=O | 112% | 2.7 ×10⁴ /M | 44% | 133% |
| CN1C(=O)C(=CNc2ccccc2[N+](=O)[O-])C(=O)N(C)C1=O | 99% | 1.4 ×10⁵ /M | 51% | 141% |
| CN1C(=O)C(=CNc2ccccc2O)C(=O)N(C)C1=O | 114% | 5.76 ×10⁵ /M | 42% | 95% |

Reference: ChEMBL document CHEMBL1154883, “Synthesis of highly functionalized barbituric acids and study of their interactions with p-glycoprotein and Mg2+--potential candidates for multi drug resistance modulation” (Eur J Med Chem, 2010)
